Source: ChEMBL document CHEMBL3576776, “3-Nitroasterric Acid Derivatives from an Antarctic Sponge-Derived Pseudogymnoascus sp. Fungus” (2015)

Columns and labels:
Assay type in all cases: functional
[1] = tested on: Staphylococcus aureus; experiment: Antibacterial activity against methicillin-sensitive Staphylococcus aureus EPI167
How it was run: (§1)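 Compounds twofold serially diluted in DMSO, 10 concentrations starting at 64 μg/mL. Growth inhibition read after overnight incubation. MIC taken as the lowest concentration inhibiting ≥95% of growth. Assay robustness RZ′ factor 0.89–0.97.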

[2] = tested on: Candida albicans; experiment: Antifungal activity against Candida albicans ATCC64124
How it was run: (§2)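 Compounds serially diluted twofold in DMSO to give 10 concentrations starting at 64 μg/mL; bacterial and fungal strains exposed by previously described methods. MIC taken as lowest concentration inhibiting ≥95% of growth after overnight incubation. Data processed to give MIC; assay robustness RZ′ factor 0.89–0.97 across experiments.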

[3] = tested on: Escherichia coli; experiment: Antibacterial activity against Escherichia coli MB2884; how it was run: as §2
[4] = tested on: Acinetobacter baumannii; experiment: Antibacterial activity against Acinetobacter baumannii CL 5973; how it was run: as §2
[5] = tested on: Candida albicans; experiment: Antifungal activity against Candida albicans MY1055; how it was run: as §2
[6] = tested on: Pseudomonas aeruginosa; experiment: Antibacterial activity against Pseudomonas aeruginosa PAO1; how it was run: as §2
[7] = tested on: Staphylococcus aureus; experiment: Antibacterial activity against methicillin-resistant Staphylococcus aureus MB5393; how it was run: as §1
[8] = tested on: Aspergillus fumigatus; experiment: Antifungal activity against Aspergillus fumigatus ATCC46645; how it was run: as §2

Measured: MIC95

COC(=O)c1c(Oc2cc(C)cc(O)c2C(=O)OCC(C)C(=O)OC)c(OC)cc(O)c1[N+](=O)[O-] (configuration not stated)
> 64 µg/mL: [1] | [2] | [3] | [4] | [5] | [6] | [7] | [8]

COC(=O)c1c(Oc2cc(C)cc(O)c2C(=O)OCC(C)C(=O)O)c(OC)cc(O)c1[N+](=O)[O-] (configuration not stated)
> 64 µg/mL: [1] | [2] | [3] | [4] | [5] | [6] | [7] | [8]

COC(=O)c1c(Oc2cc(C)cc(O)c2C(=O)OC(C)C(=O)O)c(OC)cc(O)c1[N+](=O)[O-] (configuration not stated)
> 64 µg/mL: [1] | [2] | [3] | [4] | [5] | [6] | [7] | [8]

COC(=O)c1c(Oc2cc(C)cc(O)c2C(=O)O)c(OC)cc(O)c1[N+](=O)[O-]
> 64 µg/mL: [1] | [2] | [3] | [4] | [5] | [6] | [7] | [8]
